# The list is a sample of the results.
# PGC1a acetyl up: raises PGC1a acetylation signal in U2OS cells. U2OS PGC1a acetylation AlphaScreen, overnight. activation, % at 15.6 µM. hit rate 0.21% among 350,000. AID 651723;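 active = every replicate reaching activation of at least 50%, whatever the mean replicate activation; inconclusive = replicates that disagree or another doubt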;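 also: hits raise the AlphaScreen acetylation signal above neutral controls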
#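 System – flag-PGC1a/GCN5 U2OS cells · Quantity – 7000 U2OS cells per well · Signal – AlphaScreen proximity luminescence, anti-acetyl-lysine antibody · Schedule – overnight compound treatment, 37 °C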
# G6PC hep suppr: hepatocyte G6PC expression change via PGC-1a acetylation activation; AID 743463; primary mouse hepatocytes, G6PC mRNA qPCR, forskolin; shares compounds with PGC1a acetyl up; G6PC suppression (normalized activity, % of positive control; higher = more suppression), % at 26 µM; 240 tested, under 10 active;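 active = dose curves showing G6PC suppression whose half-maximal dose is at most twice the top valid dose; inconclusive = flat curves with moderate negative activity, or unreliable fits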;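 also: G6PC expression relative to GAPDH housekeeping gene as delta delta Ct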
# PCK1 hep suppr: PGC-1a acetylation activator altering hepatocyte PCK1 expression; shares compounds with PGC1a acetyl up; primary mouse hepatocytes, PCK1 mRNA qPCR, forskolin-stimulated; PCK1 expression decrease, unspecified at 26 µM; 230 tested, under 10 active; AID 743465;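 active = compounds lowering PCK1 expression whose fitted half-maximal concentration is at most twice the top tested dose; inconclusive = flat fit with moderate opposite-direction effect, or poor fit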;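 also: higher delta delta Ct means lower PCK1 expression so positive values indicate hits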
# Hep PGC-1a down: PGC-1a acetylation activators affecting PGC-1a expression in hepatocytes | shares compounds with PGC1a acetyl up | primary mouse hepatocytes, PGC-1a mRNA qPCR, forskolin; top dose 26 µM | max activity (PGC-1a expression decrease), % | 240 tested, under 10 active | AID 743467;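 active = compound lowering PGC-1a expression with fitted half-maximal concentration at most twice its top tested dose; inconclusive = flat curve with moderate opposite-direction effect, or poor fit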
# A number is an active result; 0 = inactive; ? = inconclusive; - = no result given.
SMILES,PGC1a acetyl up,G6PC hep suppr,PCK1 hep suppr,Hep PGC-1a down
CCC(=O)Nc1cccc(C(=O)/C=C/c2ccccc2)c1,0,-,-,-
COc1ccc(-c2c(-c3cc(OC)cc(OC)c3)n(C)c3ccc(-c4cnc(N)nc4)cc23)cc1,?,0,0,0
Cc1ccc(S(=O)(=O)N2C[C@@H]3N[C@H](C2)[C@@H]3c2ccc(-c3cccc(C)c3)cc2)cc1,65.9,-,-,-
C[C@@H]1CN([C@H](C)CO)C(=O)c2cc(N(C)C)ccc2O[C@@H](C)CCCCO[C@H]1CN(C)C(=O)Cc1ccccc1,119,0,0,0
CC(C)c1ccc(NC(=O)CSc2nc3ccsc3c(=O)n2Cc2ccc(C(=O)O)cc2)cc1,0,-,-,-
CCC(=O)NCc1c(C)c(C)n(Cc2ccccc2)c1-n1cccc1,0,-,-,-
Cc1cc2c(cc1S(=O)(=O)N1CCc3ccccc31)NC(=O)CO2,?,-,0,0
O=C(CN1C(=O)C2CC=CCC2C1=O)Nc1nccs1 (stereo not given),0,-,-,-
O=C(Nc1cccnc1)c1ccc(Oc2ccccc2)cc1,78,0,0,?
CCCN(C)C[C@H]1Oc2cc(C#Cc3ccc(OC)cc3)ccc2S(=O)(=O)N([C@@H](C)CO)C[C@H]1C,0,-,-,-
COC(=O)C[C@@H]1C[C@H]2c3cc(NC(=O)Nc4ccc(C(F)(F)F)cc4)ccc3O[C@H]2[C@H](CO)O1,?,0,0,0
COc1ccc(C(=O)/C(=C\c2ccco2)N2C=CC=CC2=C(C#N)C#N)cc1,0,-,-,-
COc1ccc2c(c1)C(C)=CC(C)(C)N2S(=O)(=O)c1ccc(Br)cc1,83,-,0,0
Cc1cc(C(=O)CSc2nnc(-c3ccccc3)o2)c(C)n1CC1COc2ccccc2O1 (stereo not given),0,-,-,-
COc1cccc(NC(=O)CN(C)C(=O)CNC(=O)c2ccccc2F)c1,0,-,-,-
COc1ccc(N=C2SC(C(N)=O)CC(=O)N2Cc2ccc3c(c2)OCO3)cc1 (stereo not given),0,-,-,-
CO[C@H]1CN(C)C(=O)c2ccc(NC(=O)c3ccno3)cc2OC[C@H](C)NC[C@H]1C,0,-,-,-
CCNC(=O)C1(C)CCCN1Cc1ccccc1Cl (stereo not given),0,-,0,0
COC(=O)C12OCC34C(CC5C(C)=C(O)C(=O)CC5(C)C3C(O)C1O)OC(=O)C(OC(=O)C=C(C)C)C24 (stereo not given),0,-,-,-
CC1(Cc2ccc(Cl)cc2)C(=O)Nc2c(Cl)ccc(Cl)c21 (stereo not given),80,0,-,?
Cc1ccc(-c2ccc(/C=N/NC(=O)Cc3nnc(N)s3)o2)cc1Cl,0,-,-,-
COC(=O)c1ccc(NC(=O)c2cccnc2)cc1,127,-,0,?
COCCNC(=O)CCc1c(C)nc2c(c(C)nn2-c2ccc(C)c(C)c2)c1C,0,-,-,-
CC[C@H](C)[C@@H]1OC(=O)[C@@H](C)[C@@H](CC)NC(=O)[C@H](C)N(C)C(=O)C(C)(C)C(=O)C(C)NC(=O)[C@H](Cc2ccccc2)N(C)C(=O)[C@H](C(C)C)N(C)C(=O)CNC(=O)[C@H](CC(C)C)N(C)C(=O)CNC1=O (stereo not given in full),0,-,-,-
COc1cc(CN2[C@@H]3CNC[C@H]2C3c2ccc(-c3ccccc3)cc2)cc(OC)c1 (stereo not given in full),52.5,-,-,-
SMILES,PGC1a acetyl up,G6PC hep suppr,PCK1 hep suppr,Hep PGC-1a down
CCn1c(COc2ccc(=O)n(-c3ccccc3)n2)nnc1SCc1ccc(C)cc1,0,-,-,-
CCOC(=O)c1ccc(NC(=O)N2CCc3ccccc3C2)cc1,?,0,0,0
CCNc1nc(Oc2ccc(C#N)cc2)cc(C(F)(F)F)n1,0,-,-,-
Cc1cccc(C)c1NC(=O)C(NC(=O)c1ccccn1)c1ccc([N+](=O)[O-])cc1 (stereo not given),0,-,-,-
CSCC(O)Cn1[nH]c(=O)c2cc(Cl)c(Cl)cc2c1=O (stereo not given),0,-,-,-
C[C@H](CO)N1C[C@H](C)[C@H](CN(C)C(=O)CN(C)C)Oc2cc(-c3cncnc3)ccc2S1(=O)=O,0,-,-,-
C[C@H]1CN([C@@H](C)CO)C(=O)c2cc(-c3cccc(C(=O)N(C)C)c3)cnc2O[C@@H]1CN(C)S(=O)(=O)c1ccc(F)cc1,0,-,-,-
COc1ccc(N=C2C(=Nc3ccc(OC)cc3)N(c3ccc(OC)cc3)C(=S)N2C(=O)c2ccc(OC)cc2)cc1,0,-,-,-
C[C@@H]1CN([C@H](C)CO)C(=O)c2cc(N(C)C)ccc2O[C@@H](C)CCCCO[C@H]1CN(C)C(=O)Nc1ccccc1,67,0,0,0
OCC1OC(Oc2c(Br)cc(Br)cc2Br)C(O)C(O)C1O (stereo not given),0,-,-,-
Cc1ccc(N)cc1S(=O)(=O)N(C)C,0,-,-,-
Cc1ccccc1NC(=O)Nc1ccccc1Br,0,-,-,-
CCn1c(=O)c2c(cnn2C)c2ccccc21,0,-,-,-
O=C/C=C/c1ccc(-c2ccccc2)cc1,74,-,-,-
COc1ccc(CN2CCn3ncc(C(=O)Nc4ccccc4)c3C2=O)cc1,0,0,0,0
Cc1cc(/C=C2\C(=N)N3N=C(C(C)C)SC3=NC2=O)c(C)n1Cc1ccccc1,0,-,-,-
CO[C@H]1CN(C)C(=O)c2cc(NS(=O)(=O)c3cn(C)cn3)ccc2OC[C@@H](C)NC[C@H]1C,0,-,-,-
COc1ccc(-c2csc(N(CCCN(C)C)C(=O)c3cccs3)n2)cc1,0,-,-,-
CCCOc1ccc(C(=O)Nc2cccnc2)cc1,77,0,0,0
C[C@@H]1CN([C@H](C)CO)C(=O)CCCn2nncc2CO[C@H]1CN(C)C(=O)C1CC1,0,-,-,-
COc1ccc(NC(=O)N[C@H]2CC[C@@H](CCn3cc(-c4ccccc4F)nn3)O[C@H]2CO)cc1,0,-,-,-
CNC[C@H]1Oc2ncc(C#CC3CCCCC3)cc2C(=O)N([C@H](C)CO)C[C@H]1C,0,-,-,-
COc1cc(-c2nnn(CC#N)n2)ccc1OCc1ccccc1,212,-,-,-
Cc1cc(=O)[nH]c(NN)n1,0,-,-,-
O=C(COn1nnc2ccc(Cl)cc21)NC12CC3CC(CC(C3)C1)C2,0,-,-,-
SMILES,PGC1a acetyl up,G6PC hep suppr,PCK1 hep suppr,Hep PGC-1a down
Cc1ccc(N2C(=O)c3ccccc3NC2C(C)Cc2ccc3c(c2)OCO3)cc1 (stereo not given),0,-,-,-
Cn1cnc(S(=O)(=O)N2C[C@@H](O)COC[C@H]3O[C@H](CC(=O)NCc4cc(F)cc(F)c4)CC[C@@H]32)c1,0,-,-,-
O=C(Nc1ccc(OCC(=O)N2CCC(Cc3ccccc3)CC2)cc1)c1ccco1,67,-,0,0
COc1ccc(C[C@@H]2OC3(C=CC(=O)C=C3)O[C@H]2Cc2ccc(OC)cc2)cc1,0,-,-,-
CN(C)c1ccc(/C=N/N(CCC#N)C2=NS(=O)(=O)c3ccccc32)cc1,0,-,-,-
COc1ccc(Br)cc1CNc1ccccc1,0,0,0,0
CCCCNC(=O)c1ccc(CS(=O)(=O)c2ccccc2OC)o1,0,-,-,-
